Data reported in ChEMBL document CHEMBL4043061, “Potent, Selective, Allosteric Inhibition of Human Plasmin by Sulfated Non-Saccharide Glycosaminoglycan Mimetics” (J Med Chem, 2017).
Activity calls are given as the source filed them. The calls are words filed in the database; no cut-off is given here.

How the values were obtained:
[1] = biological target: Plasminogen (Homo sapiens) (UniProt P00747); experiment: Binding affinity to human plasmin assessed as loss of intrinsic tryptophan fluorescence at 250 uM by spectrofluorometric method
[2] = biological target: Plasminogen (Homo sapiens) (UniProt P00747); experiment: Allosteric inhibition of full length human plasmin by using chromogenic substrate spectrozyme PL preincubated for 5 mins followed by substrate addition by spectrophotometric method
Procedure, shortened: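 Inhibitor added from 0–20 mM aqueous stocks, or vehicle. After 5 min, Spectrozyme PL added (1 mM stock). Residual activity taken from initial rate of A405 rise. Logistic fit gives IC50, efficacy and Hill slope.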

[3] = biological target: Prothrombin (Homo sapiens) (UniProt P00734); experiment: Inhibition of human thrombin by using chromogenic substrate spectrozyme TH preincubated for 5 mins followed by substrate addition by spectrophotometric method
Procedure, shortened: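 Thrombin at 6 nM final, 25 °C, in 20 mM Tris-HCl pH 7.4 with 100 mM NaCl, 2.5 mM CaCl2, 0.1% PEG8000, 0.02% Tween80. Inhibitor (0–20 mM stock) or vehicle preincubated 5 min with enzyme. Spectrozyme TH added (1.0 mM stock). Residual activity read as initial rate of A405 increase and fitted to a sigmoidal dose–response curve.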

[4] = biological target: Plasminogen (Homo sapiens) (UniProt P00747); details: 200 uM
Homo sapiens = species: Homo sapiens; experiment: Inhibition of human chymotrypsin using chromogenic substrate spectrozyme Cty preincubated for 5 mins followed by substrate addition by spectrophotometric method
Procedure, shortened: (§1)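 Tris-HCl pH 7.4 buffer (100 mM NaCl, 2.5 mM CaCl2, 0.1% PEG8000, 0.02% Tween80) at 37 °C; factor IXa buffer also held 33% ethylene glycol. Final enzyme: factor Xa 1.09 nM, XIa 0.75 nM, XIIa 10 nM, IXa 250 nM, trypsin 0.145 µg/mL, chymotrypsin […]. Inhibitor from 0–20 mM stock, 5 min preincubation, then substrate. Initial A405 rate, sigmoidal dose–response fit.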

[5] = biological target: Coagulation factor XI (Homo sapiens) (UniProt P03951); experiment: Inhibition of human F11a by using chromogenic substrate S-2366 preincubated for 5 mins followed by substrate addition by spectrophotometric method; procedure, shortened: as §1
[6] = biological target: Coagulation factor X (Homo sapiens) (UniProt P00742); experiment: Inhibition of human F10a by using chromogenic substrate spectrozyme F10a preincubated for 5 mins followed by substrate addition by spectrophotometric method; procedure, shortened: as §1
Coagulation factor X (Homo sapiens), sequence (P00742 41-179 limits assumed): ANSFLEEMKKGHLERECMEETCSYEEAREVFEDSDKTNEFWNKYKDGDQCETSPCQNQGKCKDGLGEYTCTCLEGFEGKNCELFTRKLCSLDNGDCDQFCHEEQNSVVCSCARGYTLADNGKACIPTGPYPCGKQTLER
Coagulation factor X (Homo sapiens), sequence (P00742 235-488 limits assumed): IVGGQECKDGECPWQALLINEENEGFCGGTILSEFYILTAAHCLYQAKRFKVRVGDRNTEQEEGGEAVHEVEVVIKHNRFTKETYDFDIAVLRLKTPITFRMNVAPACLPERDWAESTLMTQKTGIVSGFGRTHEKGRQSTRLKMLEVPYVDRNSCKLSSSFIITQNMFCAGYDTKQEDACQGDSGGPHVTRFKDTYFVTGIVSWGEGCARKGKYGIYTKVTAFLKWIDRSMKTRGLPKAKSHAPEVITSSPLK

Plasminogen (Homo sapiens), sequence (P00747 97-580 limits assumed): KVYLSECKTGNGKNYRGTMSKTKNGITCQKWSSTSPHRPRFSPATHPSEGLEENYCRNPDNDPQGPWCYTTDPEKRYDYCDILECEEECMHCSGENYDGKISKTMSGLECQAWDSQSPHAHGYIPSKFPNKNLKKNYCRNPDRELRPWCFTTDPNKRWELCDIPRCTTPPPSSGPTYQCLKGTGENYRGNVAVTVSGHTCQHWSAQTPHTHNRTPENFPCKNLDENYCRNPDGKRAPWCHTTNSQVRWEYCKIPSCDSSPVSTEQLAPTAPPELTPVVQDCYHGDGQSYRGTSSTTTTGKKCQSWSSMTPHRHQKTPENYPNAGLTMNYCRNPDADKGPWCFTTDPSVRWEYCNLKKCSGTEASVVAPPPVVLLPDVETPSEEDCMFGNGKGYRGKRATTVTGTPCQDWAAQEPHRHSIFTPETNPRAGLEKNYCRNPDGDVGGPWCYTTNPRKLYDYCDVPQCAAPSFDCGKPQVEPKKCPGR
Plasminogen (Homo sapiens), sequence (P00747 581-810 limits assumed): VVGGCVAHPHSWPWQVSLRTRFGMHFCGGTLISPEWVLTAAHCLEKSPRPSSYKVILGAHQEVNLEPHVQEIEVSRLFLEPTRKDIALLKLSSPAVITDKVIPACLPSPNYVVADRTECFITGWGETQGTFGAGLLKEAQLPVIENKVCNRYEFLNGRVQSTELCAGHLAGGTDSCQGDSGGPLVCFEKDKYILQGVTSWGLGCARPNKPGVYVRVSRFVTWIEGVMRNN
Coagulation factor XI (Homo sapiens), sequence (P03951 19-387 limits assumed): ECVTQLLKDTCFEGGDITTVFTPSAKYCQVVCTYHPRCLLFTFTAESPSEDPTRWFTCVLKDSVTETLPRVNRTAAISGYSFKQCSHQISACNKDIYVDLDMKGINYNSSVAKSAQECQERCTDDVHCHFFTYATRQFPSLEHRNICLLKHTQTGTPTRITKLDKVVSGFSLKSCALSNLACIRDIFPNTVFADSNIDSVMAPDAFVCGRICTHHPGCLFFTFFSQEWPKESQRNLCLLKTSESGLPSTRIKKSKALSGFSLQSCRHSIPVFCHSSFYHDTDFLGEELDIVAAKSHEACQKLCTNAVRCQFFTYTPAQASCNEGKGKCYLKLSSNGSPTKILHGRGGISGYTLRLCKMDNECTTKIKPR
Coagulation factor XI (Homo sapiens), sequence (P03951 388-625 limits assumed): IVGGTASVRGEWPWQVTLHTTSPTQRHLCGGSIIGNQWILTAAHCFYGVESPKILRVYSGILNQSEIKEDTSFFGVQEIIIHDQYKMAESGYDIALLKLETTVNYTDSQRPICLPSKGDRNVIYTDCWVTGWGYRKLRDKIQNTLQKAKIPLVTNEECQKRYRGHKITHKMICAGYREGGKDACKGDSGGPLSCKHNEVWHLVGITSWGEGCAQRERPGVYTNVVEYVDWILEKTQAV

SMILES	Efficacy [2] [%]	other results
O=c1c(OS(=O)(=O)O)c(-c2ccc(OS(=O)(=O)O)c(OS(=O)(=O)O)c2)oc2cc(OS(=O)(=O)O)cc(OCc3ccc(COc4cc(OS(=O)(=O)O)cc5oc(-c6ccc(OS(=O)(=O)O)c(OS(=O)(=O)O)c6)c(OS(=O)(=O)O)c(=O)c45)cc3)c12	93 to 98	Efficacy [3]: 77%; inhibition [4]: Active; Efficacy (Homo sapiens): 92%; Efficacy [5]: 93%
O=c1cc(-c2ccc(OS(=O)(=O)O)cc2)oc2cc(OS(=O)(=O)O)cc(OCc3ccc(COc4cc(OS(=O)(=O)O)cc5oc(-c6ccc(OS(=O)(=O)O)cc6)cc(=O)c45)cc3)c12	89	–
O=c1c(OS(=O)(=O)O)c(-c2ccc(OS(=O)(=O)O)c(OS(=O)(=O)O)c2)oc2cc(OS(=O)(=O)O)cc(OCc3cccc(COc4cc(OS(=O)(=O)O)cc5oc(-c6ccc(OS(=O)(=O)O)c(OS(=O)(=O)O)c6)c(OS(=O)(=O)O)c(=O)c45)n3)c12	90	–
O=c1c(O)c(-c2ccc(O)c(O)c2)oc2cc(O)cc(OCc3ccc(COc4cc(O)cc5oc(-c6ccc(O)c(O)c6)c(O)c(=O)c45)cc3)c12	111	Efficacy [6]: 104%; Efficacy [3]: 91%; Efficacy [5]: 109%
O=c1c(OS(=O)(=O)O)c(-c2ccc(OS(=O)(=O)O)c(OS(=O)(=O)O)c2)oc2cc(OS(=O)(=O)O)cc(OCc3ccc(-c4ccc(COc5cc(OS(=O)(=O)O)cc6oc(-c7ccc(OS(=O)(=O)O)c(OS(=O)(=O)O)c7)c(OS(=O)(=O)O)c(=O)c56)cc4)cc3)c12	80	–
O=c1cc(-c2ccc(OS(=O)(=O)O)cc2)oc2cc(OS(=O)(=O)O)cc(OCc3ccc(COc4cc(OS(=O)(=O)O)cc5oc(-c6ccc(OS(=O)(=O)O)c(OS(=O)(=O)O)c6)c(OS(=O)(=O)O)c(=O)c45)cc3)c12	109	–
Cc1cc(COc2cc(OS(=O)(=O)O)cc3oc(-c4ccc(OS(=O)(=O)O)c(OS(=O)(=O)O)c4)c(OS(=O)(=O)O)c(=O)c23)c(C)cc1COc1cc(OS(=O)(=O)O)cc2oc(-c3ccc(OS(=O)(=O)O)c(OS(=O)(=O)O)c3)c(OS(=O)(=O)O)c(=O)c12	104	Activity [1]: 90%

The next lines start with results.

Efficacy [2] [%]	SMILES	other results
90	O=c1cc(-c2ccc(OS(=O)(=O)O)cc2)oc2cc(OS(=O)(=O)O)cc(OC/C=C/COc3cc(OS(=O)(=O)O)cc4oc(-c5ccc(OS(=O)(=O)O)cc5)cc(=O)c34)c12	Activity [1]: 101%
107	O=c1c(OS(=O)(=O)O)c(-c2ccc(OS(=O)(=O)O)c(OS(=O)(=O)O)c2)oc2cc(OS(=O)(=O)O)cc(OCc3cccc(COc4cc(OS(=O)(=O)O)cc5oc(-c6ccc(OS(=O)(=O)O)c(OS(=O)(=O)O)c6)c(OS(=O)(=O)O)c(=O)c45)c3)c12	–
90	O=c1cc(-c2ccc(OS(=O)(=O)O)cc2)oc2cc(OS(=O)(=O)O)cc(OCCCCOc3cc(OS(=O)(=O)O)cc4oc(-c5ccc(OS(=O)(=O)O)cc5)cc(=O)c34)c12	–
94	Cc1cc(COc2cc(OS(=O)(=O)O)cc3oc(-c4ccc(OS(=O)(=O)O)cc4)cc(=O)c23)c(C)cc1COc1cc(OS(=O)(=O)O)cc2oc(-c3ccc(OS(=O)(=O)O)cc3)cc(=O)c12	Activity [1]: 108%
79	O=c1cc(-c2ccc(OS(=O)(=O)O)cc2)oc2cc(OS(=O)(=O)O)cc(OCc3ccc(-c4ccc(COc5cc(OS(=O)(=O)O)cc6oc(-c7ccc(OS(=O)(=O)O)cc7)cc(=O)c56)cc4)cc3)c12	–
72	O=c1c(OS(=O)(=O)O)c(-c2ccc(OS(=O)(=O)O)c(OS(=O)(=O)O)c2)oc2cc(OS(=O)(=O)O)cc(OCCCCOc3cc(OS(=O)(=O)O)cc4oc(-c5ccc(OS(=O)(=O)O)c(OS(=O)(=O)O)c5)c(OS(=O)(=O)O)c(=O)c34)c12	–
79	O=c1cc(-c2ccc(OS(=O)(=O)O)cc2)oc2cc(OS(=O)(=O)O)cc(OCCOc3cc(OS(=O)(=O)O)cc4oc(-c5ccc(OS(=O)(=O)O)cc5)cc(=O)c34)c12	–
63	O=c1cc(-c2ccc(OS(=O)(=O)O)cc2)oc2cc(OS(=O)(=O)O)cc(OCc3cccc(COc4cc(OS(=O)(=O)O)cc5oc(-c6ccc(OS(=O)(=O)O)cc6)cc(=O)c45)n3)c12	–
86	O=c1cc(-c2ccc(OS(=O)(=O)O)cc2)oc2cc(OS(=O)(=O)O)cc(OCc3cccc(COc4cc(OS(=O)(=O)O)cc5oc(-c6ccc(OS(=O)(=O)O)cc6)cc(=O)c45)c3)c12	–
